TNAP act hiacc: increases human TNAP activity under high phosphate acceptor concentration; P05186; purified TNAP, CDP-star luminescence, 1 M DEA, 30 min; hits give high values; 0 = EDTA background, 1 = DMSO-only activity; activation factor at 20 µM; 200,000 tested, under 10 active;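 active = activation factor at least 2 at 20 µM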
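Measured by: Luminescent substrate turnover signal | Test system: Human TNAP | Input: TNAP 1/800 final | Dosing: 20 µM single point | Schedule: 30 min, room temperature | Controls: EDTA wells as negative control, DMSO wells as positive control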
TNAP inh hiacc: inhibitors of human TNAP at high phosphate acceptor concentration; 200,000 compounds, 0.03% hits; AID 1135; inhibition, % at 20 µM; P05186; purified TNAP, CDP-star luminescence, 1 M DEA;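 active = over 50% inhibition of tissue-nonspecific alkaline phosphatase at 20 µM in the single-dose screen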;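 also: plate controls were DMSO wells for no effect and EDTA-quenched wells as full inhibition for full effect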
S1P4 antagonist: human S1P4 receptor antagonism; S1P4-expressing cells, antagonist mode, reporter read-out; O95977; inhibition, % at 4.98 µM; 220,000 compounds, 0.26% hits; in the data active = inhibition above about 29%;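 also: 0% = wells stimulated with agonist and 100% = vehicle wells without agonist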
S1P4 agonist: human S1P4 receptor agonism | S1P4-expressing cell line, agonist reporter assay | O95977 | 220,000 compounds, 0.35% hits | activation, % at 4.98 µM; in the data active = activation above about 11%;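 also: 0% = DMSO vehicle and 100% = reference agonist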
S1P3 antagonist: S1P3 (human) receptor antagonism. Q99500. CHO S1P3 NFAT-BLA reporter, FRET fluorescence, antagonist mode. inhibition, % at 4.98 µM. 170,000 compounds, 0.27% hits. AID 485;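 active = inhibition above the plate cutoff, the mean inhibition of test wells on that plate plus 3 SD, cut at about 28% in these data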;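 also: cells challenged with S1P at its EC80 of 0.8 µM; blue over green emission ratio from cleaved BLA substrate after 4 h stimulation; 0% = S1P-stimulated wells and 100% = unstimulated DMSO-only wells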
TNAP inh noacc: blocks human TNAP activity with no phosphate acceptor present; P05186; inhibition, % at 20 µM; purified TNAP, CDP-star luminescence, 30 min; 200,000 compounds, 0.26% hits;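 active = tissue-nonspecific alkaline phosphatase inhibition above about 50% at 20 µM in the single-dose screen, limit read from the data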;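 also: 0% = DMSO negative control and 100% = EDTA positive control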
S1P4 ag conf: human S1P4 agonism, confirmation; shares compounds with S1P4 agonist; S1P4 agonist cell-based reporter assay; activation, % at 4.98 µM; 740 compounds, 7% hits; in the data active = activation above about 12%;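 also: 0% = vehicle and 100% = full reference agonist response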
S1P1 agonist: human S1P1 agonism as S1P4 agonist counter-screen; 740 compounds, 4% hits; shares compounds with S1P4 agonist; S1P1 agonist cell-based assay, activation; AID 1563; activation, % at 4.98 µM; in the data active = activation above about 21%;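 also: 0% = vehicle wells and 100% = reference agonist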
Target sequence (P21453 whole entry, looked up): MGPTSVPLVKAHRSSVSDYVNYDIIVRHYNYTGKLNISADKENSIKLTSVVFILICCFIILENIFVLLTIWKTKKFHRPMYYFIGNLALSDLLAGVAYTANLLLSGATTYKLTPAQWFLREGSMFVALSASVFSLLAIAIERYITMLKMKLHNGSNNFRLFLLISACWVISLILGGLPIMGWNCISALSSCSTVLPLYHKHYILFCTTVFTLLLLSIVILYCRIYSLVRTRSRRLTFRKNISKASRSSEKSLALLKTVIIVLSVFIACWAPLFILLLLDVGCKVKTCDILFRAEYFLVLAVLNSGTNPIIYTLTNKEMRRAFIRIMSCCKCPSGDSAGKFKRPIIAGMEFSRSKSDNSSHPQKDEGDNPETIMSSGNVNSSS
* = called active by the depositor; . = no result shown. Rows were chosen to be rich in hits. Some 1.1% of all compounds tested hit in one or more screens of this group.

SMILES	TNAP act hiacc	TNAP inh hiacc	S1P4 antagonist	S1P4 agonist	S1P3 antagonist	TNAP inh noacc	S1P4 ag conf	S1P1 agonist
CC(C)NS(=O)(=O)c1ccc(OCC(=O)Nc2cccc(F)c2)cc1	1	-2	-5	0	6	-7	.	.
CCCCC(=O)NC(=S)Nc1nnn(CCC)n1	1	-4	7	179*	-18	-9	-2	-6
O=C(CSc1ccc(F)cc1)NCCSc1ccccc1	1	-3	-7	11*	15	-8	-2	-3
Cc1ccc(NC(=O)CN(C)C(=O)CCCN2C(=O)c3ccccc3C2=O)cc1	1.1	-5	-6	38*	-10	-10	-2	-9
CCN(CC)S(=O)(=O)c1ccc(C(=O)NNc2nc(-c3ccccc3)c3cc(Br)ccc3n2)cc1	0.9	14	-11	13*	-1	-81	-2	3
CCOC(=O)CC1C(=O)NCCN1S(=O)(=O)c1ccc(Br)cc1 (configuration not stated)	1	-2	-2	11*	-18	-7	0	4
Cc1ccnn1CC(=O)N/N=C/c1cn[nH]c1-c1ccccc1	.	.	3	-1	2	.	.	.
CN1CCN(CCCNC(=O)c2ccc(/C=C3/Sc4ccccc4N(Cc4cccc(Cl)c4)C3=O)cc2)CC1	1	-4	-9	1	3	0	.	.
Cn1cnc2cc(NC(=O)c3ccco3)ccc21	1	-1	6	61*	-1	-5	-2	-9
CC(=O)N1CC2([N+](=O)[O-])CN(C(C)=O)CC([N+](=O)[O-])(C1)C2(C)C	1.1	-8	0	1	-5	0	.	.
O=C(Nc1nnc(SCc2ccc(F)cc2)s1)c1cccnc1Cl	1.1	-6	-8	-1	-4	-11	.	.
COc1cc(C2NC(=S)NC(C)=C2C(=O)Nc2cc(C)cc(C)c2)ccc1O (configuration not stated)	.	.	-11	33*	-6	.	-1	-1
CC1CN(CC(O)COC(c2ccccc2)c2ccccc2)CC(C)O1 (configuration not stated)	1	4	-9	57*	-15	3	-1	5
O=C(Nc1ccc(C2SCCS2)cc1)c1ccccc1	.	.	11	1	-2	.	.	.
COCCn1c(C)cc(/C=C2/NC(=O)N(c3cccc(Cl)c3)C2=O)c1C	1	1	-13	105*	12	-8	-1	-2
O=C(O)c1ccc(N/N=C/c2ccc(-c3cccc(Cl)c3)o2)cc1	.	.	-14	13*	-17	.	3	9
Cc1ccc(NC(=O)Cn2cc3c(n2)CCC(C)C3)cc1 (configuration not stated)	1	4	3	27*	-23	-5	-2	-7
CC1(C)Oc2ccc(C(=O)NN)cc2NC1=O	1.1	-6	-5	0	3	-10	.	.
O=C(N/C(=C/c1ccc(Cl)cc1)C(=O)N1CCCC1)c1ccccc1	.	.	6	0	5	.	.	.
CC1=CC(=O)C(C(C)=Nc2ccccc2Cl)C(=O)O1 (configuration not stated)	.	.	-9	0	-15	.	.	.
Cc1nc2cc(NC(=O)NCc3ccco3)ccc2o1	1	1	-20	20*	1	-7	-2	3
CC(C)CCNC(=O)C(=O)NC1CCCC1	1	-3	14	57*	1	-8	-2	-1
Cn1cccc1C(=O)NC(=O)COC(=O)CNC(=O)CNC(=O)c1ccc(Cl)cc1Cl	1	0	-4	22*	-24	-7	-2	8
Cc1ccccc1Nc1nc(-c2cccnc2)nc2ccccc12	1.1	-6	0	-2	4	-10	.	.
O=C(CSc1nnnn1-c1ccc(Cl)c(C(=O)O)c1)NC(c1ccccc1)c1ccccc1	.	.	-10	1	12	.	.	.
SMILES	TNAP act hiacc	TNAP inh hiacc	S1P4 antagonist	S1P4 agonist	S1P3 antagonist	TNAP inh noacc	S1P4 ag conf	S1P1 agonist
CC1CCc2c(C(=O)Nc3ccc(N4CCOCC4)cc3)csc2C1 (configuration not stated)	1	-1	-2	1	4	-28	.	.
Cc1onc(-c2ccccc2)c1NC(=O)Nc1ccc(OC(F)F)cc1	.	.	1	2	-6	.	.	.
CCCCCCCCNc1nc(Cl)nc(NCCN2CCOCC2)n1	1	-2	-16	17*	-7	-8	-2	2
COc1ccc(C(=O)C(CN2CCCC2)c2ccccc2)cc1 (configuration not stated)	1	0	3	-2	.	-2	.	.
COc1ccccc1NC(=O)c1c(NC(=O)c2ccco2)sc2c1CCC2	1.1	-7	-11	14*	18	-4	0	-3
O=C(Nc1ccc(Br)cc1)c1csc(-c2ccncc2)n1	1	-4	10	19*	-8	-1	-2	-3
COc1ccc(N=c2oc3cc(O)ccc3cc2C(=O)Nc2ccccn2)cc1OC	0.8	22	-5	2	-26	17	.	.
Cc1cccc(C(=O)N[C@H](C(=O)Nc2nc3ccc(S(C)(=O)=O)cc3s2)C(C)C)c1	1	-3	-13	1	6	-6	.	.
Cc1ccc(C(=O)NCCc2nnc3ccc(SCC(=O)Nc4c(C)cc(C)cc4C)nn23)cc1	1	-1	-13	13*	9	-4	-1	-3
CCCN(CCC)S(=O)(=O)c1ccc(C(=O)Nc2nc3c(s2)CCc2ccccc2-3)cc1	1	1	-14	29*	6	-10	-1	-7
CCCCNS(=O)(=O)c1ccc2nc(-c3cccnc3)cc(C(=O)NC3CCCC3)c2c1	.	.	-2	0	-7	.	.	.
CCCCC(=O)Nc1nnn(CCC)n1	1	-1	-18	-1	-14	1	.	.
CCCSc1nnc(NC(=O)Nc2ccc(F)cc2)s1	1	-1	-3	61*	.	0	-2	2
CC(=O)NCCCc1nc2ccccc2n1Cc1c(F)cccc1Cl	.	.	-10	52*	3	.	-2	-6
Cn1c(=NC(=O)c2ccccc2[N+](=O)[O-])sc2cccc(F)c21	.	.	3	11*	12	.	-3	1
CCOC(=O)C1C(c2ccccc2)C(C(=O)OCC)S(=O)(=O)C(CCN(CC)CC)S1(=O)=O (configuration not stated)	1	-1	-11	0	4	-9	.	.
CCn1c(C)cc(/C=C2/NC(=O)N(c3ccccc3)C2=O)c1C	1	1	-12	2	-10	-4	.	.
O=C(CSc1nc2ccccc2c(=O)n1Cc1ccccc1)NCc1ccco1	1	-5	5	1	.	-10	.	.
CC(c1ccccc1)n1c(-c2cccs2)nc2c(c(=O)c3ccccc3n2C)c1=O (configuration not stated)	.	.	-2	1	-3	.	.	.

Screening results deposited in PubChem BioAssay by several laboratories.
